Data as given in ChEMBL document CHEMBL4428062, “Human Toll-like Receptor (TLR) 8-Specific Agonistic Activity in Substituted Pyrimidine-2,4-diamines” (J Med Chem, 2016).
Active and inactive are the calls of the source. The rule behind the calls is not given here.

Legend:
Type in all cases: cell-based
Toll-like receptor 8 = molecular target: T1, Toll-like receptor 8 (Homo sapiens, UniProt Q9NR97); assay: Agonist activity at human TLR8 expressed in HEK293 cells assessed as induction of NF-kappaB activity by secreted alkaline phosphatase reporter gene assay
T1 sequence (Q9NR97 whole entry): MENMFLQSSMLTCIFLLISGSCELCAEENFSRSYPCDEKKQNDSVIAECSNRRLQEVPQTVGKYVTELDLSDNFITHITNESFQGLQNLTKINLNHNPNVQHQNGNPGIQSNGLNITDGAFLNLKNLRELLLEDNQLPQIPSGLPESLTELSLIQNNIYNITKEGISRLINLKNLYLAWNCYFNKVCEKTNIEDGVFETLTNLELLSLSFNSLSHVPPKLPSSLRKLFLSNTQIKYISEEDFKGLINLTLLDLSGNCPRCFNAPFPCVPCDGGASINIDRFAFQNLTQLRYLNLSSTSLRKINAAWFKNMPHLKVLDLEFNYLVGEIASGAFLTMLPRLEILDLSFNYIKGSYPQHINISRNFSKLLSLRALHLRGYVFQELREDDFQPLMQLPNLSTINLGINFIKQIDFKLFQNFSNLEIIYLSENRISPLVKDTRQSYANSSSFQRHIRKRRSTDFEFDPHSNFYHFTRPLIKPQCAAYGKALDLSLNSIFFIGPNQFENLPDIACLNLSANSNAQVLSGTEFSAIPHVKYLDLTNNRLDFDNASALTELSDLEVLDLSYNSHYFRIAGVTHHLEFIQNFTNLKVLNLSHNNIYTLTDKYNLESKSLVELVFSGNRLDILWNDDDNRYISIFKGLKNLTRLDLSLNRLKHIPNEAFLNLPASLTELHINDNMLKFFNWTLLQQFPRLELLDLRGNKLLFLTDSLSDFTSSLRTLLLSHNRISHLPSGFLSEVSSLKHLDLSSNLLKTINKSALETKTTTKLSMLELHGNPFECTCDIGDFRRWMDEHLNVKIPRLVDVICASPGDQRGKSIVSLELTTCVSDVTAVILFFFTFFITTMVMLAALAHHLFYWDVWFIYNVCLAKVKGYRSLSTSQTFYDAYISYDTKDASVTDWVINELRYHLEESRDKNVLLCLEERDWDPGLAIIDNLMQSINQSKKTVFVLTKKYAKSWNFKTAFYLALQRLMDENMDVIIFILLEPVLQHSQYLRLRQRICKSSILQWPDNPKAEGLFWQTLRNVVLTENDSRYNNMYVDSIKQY
Outline: (§1)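 HEK293 reporter lines stably co-transfected with the respective human TLR and an NF-κB/AP-1-driven secreted alkaline phosphatase gene, kept in selection medium. About 10^5 cells/ml were incubated with graded concentrations of stimuli. Supernatant sAP was read spectrophotometrically at 620 nm using a chromogenic substrate in detection medium. EC50 was taken as the arithmetic mean of quadruplicate samples.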

[1] = molecular target: T2, Toll-like receptor 8 (Homo sapiens) (UniProt Q9NR97); assay: Agonist activity at human TLR8 expressed in HEK293 cells assessed as induction of NF-kappaB activity at 100 uM by secreted alkaline phosphatase reporter gene assay
T2 sequence (whole entry): T1 sequence (Q9NR97 whole entry)
Outline: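 TLR8 reporter HEK293 cells carrying an NF-κB/AP-1-inducible secreted alkaline phosphatase were exposed to stimuli, with 100 µM as the top concentration tested. sAP released into the supernatant was read at 620 nm with a chromogenic substrate. Samples were run in quadruplicate.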

[2] = molecular target: Toll-like receptor 2 (Homo sapiens) (UniProt O60603); assay: Agonist activity at human TLR2 expressed in HEK293 cells assessed as induction of NF-kappaB activity by secreted alkaline phosphatase reporter gene assay; outline: as §1
[3] = molecular target: T3, Toll-like receptor 9 (Homo sapiens) (UniProt Q9NR96); assay: Agonist activity at human TLR9 expressed in HEK293 cells assessed as induction of NF-kappaB activity by secreted alkaline phosphatase reporter gene assay; outline: as §1
T3 sequence (whole entry): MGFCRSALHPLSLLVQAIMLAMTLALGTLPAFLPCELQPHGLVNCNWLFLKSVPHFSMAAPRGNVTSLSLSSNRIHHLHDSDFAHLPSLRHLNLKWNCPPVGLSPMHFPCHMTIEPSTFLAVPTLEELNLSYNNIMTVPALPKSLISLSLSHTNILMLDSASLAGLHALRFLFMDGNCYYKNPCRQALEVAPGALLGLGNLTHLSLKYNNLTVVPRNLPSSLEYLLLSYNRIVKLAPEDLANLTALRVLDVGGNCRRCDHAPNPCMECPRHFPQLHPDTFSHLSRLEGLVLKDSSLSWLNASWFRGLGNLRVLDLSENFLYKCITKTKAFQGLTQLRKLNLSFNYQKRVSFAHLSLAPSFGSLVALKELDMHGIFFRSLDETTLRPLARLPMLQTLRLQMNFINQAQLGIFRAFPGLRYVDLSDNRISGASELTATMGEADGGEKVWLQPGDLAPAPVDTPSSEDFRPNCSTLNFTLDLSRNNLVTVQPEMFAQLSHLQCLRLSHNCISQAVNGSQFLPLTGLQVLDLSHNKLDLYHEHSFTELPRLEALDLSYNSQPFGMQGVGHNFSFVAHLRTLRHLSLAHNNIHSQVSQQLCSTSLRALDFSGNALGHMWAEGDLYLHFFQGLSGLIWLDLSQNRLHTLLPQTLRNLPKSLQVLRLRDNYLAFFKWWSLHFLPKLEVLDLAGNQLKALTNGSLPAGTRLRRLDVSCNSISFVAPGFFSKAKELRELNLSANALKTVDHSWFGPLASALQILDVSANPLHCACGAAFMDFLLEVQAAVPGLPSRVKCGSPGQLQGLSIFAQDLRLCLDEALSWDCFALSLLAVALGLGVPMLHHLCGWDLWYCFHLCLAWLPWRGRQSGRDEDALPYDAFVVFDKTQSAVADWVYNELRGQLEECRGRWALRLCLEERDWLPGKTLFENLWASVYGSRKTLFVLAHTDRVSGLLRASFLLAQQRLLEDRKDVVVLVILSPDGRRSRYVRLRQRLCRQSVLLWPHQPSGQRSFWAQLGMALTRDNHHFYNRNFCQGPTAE

[4] = molecular target: Toll-like receptor 3 (Homo sapiens) (UniProt O15455); assay: Agonist activity at human TLR3 expressed in HEK293 cells assessed as induction of NF-kappaB activity by secreted alkaline phosphatase reporter gene assay; outline: as §1
[5] = molecular target: T4, Toll-like receptor 7 (Homo sapiens) (UniProt Q9NYK1); assay: Agonist activity at human TLR7 expressed in HEK293 cells assessed as induction of NF-kappaB activity by secreted alkaline phosphatase reporter gene assay; outline: as §1
T4 sequence (whole entry): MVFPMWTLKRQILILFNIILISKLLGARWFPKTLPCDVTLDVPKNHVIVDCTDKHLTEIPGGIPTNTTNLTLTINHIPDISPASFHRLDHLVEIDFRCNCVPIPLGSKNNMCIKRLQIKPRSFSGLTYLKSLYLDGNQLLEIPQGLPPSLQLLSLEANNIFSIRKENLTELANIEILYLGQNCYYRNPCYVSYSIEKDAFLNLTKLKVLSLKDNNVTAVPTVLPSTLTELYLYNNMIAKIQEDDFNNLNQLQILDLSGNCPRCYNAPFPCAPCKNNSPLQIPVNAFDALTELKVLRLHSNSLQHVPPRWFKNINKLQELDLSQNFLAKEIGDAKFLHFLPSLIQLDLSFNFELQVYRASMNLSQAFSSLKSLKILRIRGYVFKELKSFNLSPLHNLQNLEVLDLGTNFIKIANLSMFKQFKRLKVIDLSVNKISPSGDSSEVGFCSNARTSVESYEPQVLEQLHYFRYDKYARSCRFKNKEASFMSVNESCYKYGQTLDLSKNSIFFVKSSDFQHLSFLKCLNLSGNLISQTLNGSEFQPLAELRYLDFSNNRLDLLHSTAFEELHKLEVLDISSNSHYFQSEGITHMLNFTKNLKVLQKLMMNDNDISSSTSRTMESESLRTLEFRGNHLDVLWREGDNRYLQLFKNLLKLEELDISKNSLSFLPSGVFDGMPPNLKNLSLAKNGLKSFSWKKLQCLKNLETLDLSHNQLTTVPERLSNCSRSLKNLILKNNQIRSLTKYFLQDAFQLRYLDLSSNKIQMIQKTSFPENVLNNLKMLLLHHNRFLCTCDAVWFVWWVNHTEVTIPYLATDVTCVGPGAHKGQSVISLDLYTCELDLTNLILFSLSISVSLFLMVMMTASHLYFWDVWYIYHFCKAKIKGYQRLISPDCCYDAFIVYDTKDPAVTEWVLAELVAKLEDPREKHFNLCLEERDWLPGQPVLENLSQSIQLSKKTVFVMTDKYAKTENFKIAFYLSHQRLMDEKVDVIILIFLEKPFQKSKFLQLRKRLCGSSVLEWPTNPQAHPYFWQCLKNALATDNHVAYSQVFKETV

[6] = molecular target: Toll-like receptor 5 (Homo sapiens) (UniProt O60602); assay: Agonist activity at human TLR5 expressed in HEK293 cells assessed as induction of NF-kappaB activity by secreted alkaline phosphatase reporter gene assay; outline: as §1
[7] = molecular target: Toll-like receptor 4 (Homo sapiens) (UniProt O00206); assay: Agonist activity at human TLR4 expressed in HEK293 cells assessed as induction of NF-kappaB activity by secreted alkaline phosphatase reporter gene assay; outline: as §1
Sequence of Toll-like receptor 4 (Homo sapiens) (O00206 whole entry): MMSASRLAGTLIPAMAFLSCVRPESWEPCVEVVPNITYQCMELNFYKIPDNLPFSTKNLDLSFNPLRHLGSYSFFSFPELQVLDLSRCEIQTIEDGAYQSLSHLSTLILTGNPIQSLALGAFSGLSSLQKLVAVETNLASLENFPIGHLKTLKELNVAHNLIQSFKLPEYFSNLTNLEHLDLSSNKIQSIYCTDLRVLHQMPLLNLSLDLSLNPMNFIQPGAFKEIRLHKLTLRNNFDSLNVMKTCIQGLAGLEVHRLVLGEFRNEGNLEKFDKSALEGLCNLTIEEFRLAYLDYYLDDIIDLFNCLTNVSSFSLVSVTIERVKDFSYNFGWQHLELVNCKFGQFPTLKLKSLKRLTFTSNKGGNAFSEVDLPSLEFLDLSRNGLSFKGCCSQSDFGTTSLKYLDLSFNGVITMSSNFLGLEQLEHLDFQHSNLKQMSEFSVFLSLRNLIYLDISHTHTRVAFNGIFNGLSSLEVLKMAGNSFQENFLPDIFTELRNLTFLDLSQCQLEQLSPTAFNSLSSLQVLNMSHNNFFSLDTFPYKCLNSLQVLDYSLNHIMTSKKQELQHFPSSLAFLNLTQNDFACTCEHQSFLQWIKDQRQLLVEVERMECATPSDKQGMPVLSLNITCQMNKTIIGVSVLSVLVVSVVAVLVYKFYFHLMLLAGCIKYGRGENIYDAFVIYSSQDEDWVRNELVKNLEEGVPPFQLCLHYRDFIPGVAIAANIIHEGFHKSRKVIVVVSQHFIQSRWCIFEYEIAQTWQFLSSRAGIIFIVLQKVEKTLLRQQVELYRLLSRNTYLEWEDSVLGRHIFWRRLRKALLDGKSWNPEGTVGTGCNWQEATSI

Sequence of Toll-like receptor 5 (Homo sapiens) (O60602 whole entry): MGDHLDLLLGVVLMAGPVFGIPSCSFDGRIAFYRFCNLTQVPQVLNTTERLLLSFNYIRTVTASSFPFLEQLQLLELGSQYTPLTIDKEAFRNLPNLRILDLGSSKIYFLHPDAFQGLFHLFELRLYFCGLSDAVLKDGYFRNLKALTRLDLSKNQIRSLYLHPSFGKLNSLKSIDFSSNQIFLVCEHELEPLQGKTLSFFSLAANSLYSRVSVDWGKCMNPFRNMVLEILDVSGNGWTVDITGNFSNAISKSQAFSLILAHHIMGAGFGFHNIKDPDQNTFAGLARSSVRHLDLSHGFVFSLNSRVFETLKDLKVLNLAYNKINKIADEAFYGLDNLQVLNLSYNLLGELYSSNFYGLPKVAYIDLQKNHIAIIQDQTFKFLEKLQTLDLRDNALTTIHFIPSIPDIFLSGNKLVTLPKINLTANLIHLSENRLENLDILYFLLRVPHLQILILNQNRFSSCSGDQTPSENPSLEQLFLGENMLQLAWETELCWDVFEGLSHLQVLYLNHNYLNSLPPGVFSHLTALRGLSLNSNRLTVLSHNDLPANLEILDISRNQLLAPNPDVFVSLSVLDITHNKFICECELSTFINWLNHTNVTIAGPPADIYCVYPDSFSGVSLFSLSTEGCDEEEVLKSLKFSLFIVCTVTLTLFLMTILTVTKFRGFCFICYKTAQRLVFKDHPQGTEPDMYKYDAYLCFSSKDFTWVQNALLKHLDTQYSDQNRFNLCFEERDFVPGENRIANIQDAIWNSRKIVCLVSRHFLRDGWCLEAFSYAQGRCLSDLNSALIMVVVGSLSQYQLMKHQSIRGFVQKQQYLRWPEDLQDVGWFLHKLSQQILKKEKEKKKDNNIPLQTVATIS
Sequence of Toll-like receptor 2 (Homo sapiens) (O60603 whole entry): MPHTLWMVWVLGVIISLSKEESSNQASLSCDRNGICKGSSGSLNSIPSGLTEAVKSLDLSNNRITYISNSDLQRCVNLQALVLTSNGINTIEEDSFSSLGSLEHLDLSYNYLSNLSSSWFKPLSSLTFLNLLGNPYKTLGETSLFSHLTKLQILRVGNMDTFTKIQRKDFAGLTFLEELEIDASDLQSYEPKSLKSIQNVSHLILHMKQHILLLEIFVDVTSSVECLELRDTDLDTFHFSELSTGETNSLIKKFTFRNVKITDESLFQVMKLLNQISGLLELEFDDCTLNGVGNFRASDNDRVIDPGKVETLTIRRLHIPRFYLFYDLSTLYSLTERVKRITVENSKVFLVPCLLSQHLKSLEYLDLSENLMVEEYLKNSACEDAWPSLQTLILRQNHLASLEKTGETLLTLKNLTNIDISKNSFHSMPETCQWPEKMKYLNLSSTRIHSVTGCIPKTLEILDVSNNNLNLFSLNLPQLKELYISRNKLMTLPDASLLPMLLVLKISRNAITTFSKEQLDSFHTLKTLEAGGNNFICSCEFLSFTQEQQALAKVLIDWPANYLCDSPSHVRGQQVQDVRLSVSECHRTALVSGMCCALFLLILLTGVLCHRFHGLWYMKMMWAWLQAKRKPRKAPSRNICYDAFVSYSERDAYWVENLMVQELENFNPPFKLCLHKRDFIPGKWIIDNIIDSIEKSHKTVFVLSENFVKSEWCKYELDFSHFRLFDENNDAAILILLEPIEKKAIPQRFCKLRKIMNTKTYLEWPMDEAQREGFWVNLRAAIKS
Sequence of Toll-like receptor 3 (Homo sapiens) (O15455 whole entry): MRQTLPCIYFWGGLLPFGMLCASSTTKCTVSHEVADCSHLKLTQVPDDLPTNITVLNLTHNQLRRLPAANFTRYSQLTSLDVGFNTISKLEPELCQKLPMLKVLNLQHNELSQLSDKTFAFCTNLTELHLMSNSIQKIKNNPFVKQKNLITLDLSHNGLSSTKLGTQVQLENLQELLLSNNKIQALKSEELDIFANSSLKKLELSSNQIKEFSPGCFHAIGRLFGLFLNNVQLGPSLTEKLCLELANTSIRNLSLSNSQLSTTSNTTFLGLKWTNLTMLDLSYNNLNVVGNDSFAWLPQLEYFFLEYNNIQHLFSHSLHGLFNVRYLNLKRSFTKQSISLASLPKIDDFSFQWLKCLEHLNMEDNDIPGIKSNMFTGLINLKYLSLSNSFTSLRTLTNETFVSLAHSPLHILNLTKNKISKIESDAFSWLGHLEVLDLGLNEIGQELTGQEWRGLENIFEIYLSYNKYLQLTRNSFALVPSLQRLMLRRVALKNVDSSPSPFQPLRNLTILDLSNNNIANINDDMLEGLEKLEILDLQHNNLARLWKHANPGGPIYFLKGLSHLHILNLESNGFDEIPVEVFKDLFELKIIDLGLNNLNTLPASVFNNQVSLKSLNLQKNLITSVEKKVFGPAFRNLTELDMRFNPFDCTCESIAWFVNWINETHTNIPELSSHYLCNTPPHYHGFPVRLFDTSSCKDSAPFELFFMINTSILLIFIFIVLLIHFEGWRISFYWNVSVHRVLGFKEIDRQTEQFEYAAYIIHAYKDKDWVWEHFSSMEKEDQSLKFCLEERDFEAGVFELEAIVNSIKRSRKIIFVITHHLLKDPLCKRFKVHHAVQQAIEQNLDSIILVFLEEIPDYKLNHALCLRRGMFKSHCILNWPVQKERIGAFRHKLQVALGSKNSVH

SMILES	Activity [1]	also measured
CCCCNc1nc(N)nc(C)c1Cl	–	EC50 (Toll-like receptor 8): 20 µM
CCCCNc1nc(N)nc(C)c1Br	–	EC50 (Toll-like receptor 8): 8.5 µM
CCCCNc1nc(N)nc(-c2ccccc2)c1CCCN	inactive	–
CCCCNc1cc(N)nc(N)n1	inactive	–
CCCCNc1cc(C)nc(N)n1	–	Activity [2]: inactive; Activity [3]: inactive; Activity [4]: inactive; Activity [5]: inactive; Activity [6]: inactive; Activity [7]: inactive
CCCCNc1nc(N)nc(OC)c1I	inactive	–
CCCCNc1nc(N)nc(-c2ccccc2)c1I	inactive	–
CCCCCNc1nc(N)nc(C)c1I	–	EC50 (Toll-like receptor 8): 3.7 µM
CCCCNc1nc(N)ncc1I	inactive	–
CCCC#Cc1cc(C)nc(N)n1	inactive	–
CCCCNc1nc(N)nc(C)c1CCCCCN	–	EC50 (Toll-like receptor 8): 0.3 µM
CCCCNc1nc(N)nc(C)c1CCCN	–	Activity [2]: inactive; Activity [3]: inactive; Activity [4]: inactive; Activity [5]: inactive; Activity [6]: inactive; Activity [7]: inactive
CCCCNc1nc(N)nc(C)c1Cc1ccccc1	–	EC50 (Toll-like receptor 8): 1.2 µM
CCCCNc1nc(N)nc(Cl)c1I	inactive	–
CCCCNc1cc(OC)nc(N)n1	inactive	–
CCCCCc1cc(C)nc(N)n1	inactive	–
CCCCNc1nc(N)nc(C)c1F	–	EC50 (Toll-like receptor 8): 34 µM
CCCCNc1cc(Cl)nc(N)n1	inactive	–
CCCCNc1nc(N)nc(N)c1I	inactive	–

Further lines, with some results ahead:

Activity [1]	SMILES	also measured
inactive	CCCCCCNc1nc(N)nc(C)c1I	–
inactive	CCCCSc1nc(N)nc(C)c1I	–
inactive	CCCNc1nc(N)nc(C)c1I	–
inactive	CCCCN(Cc1ccccc1)c1nc(N)nc(C)c1I	–
inactive	CCCCCc1nc(N)nc(C)c1I	–
inactive	CCCCOc1nc(N)nc(C)c1I	–
inactive	CCCCN(C)c1nc(N)nc(C)c1I	–
